In PubChem BioAssay:
Active and inactive are the calls of the source.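 Rule for the calls, unless noted: active = current rise at least 3 SD above the untreated control mean in each of two repeat wells; inactive = the rest.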

Columns and labels:
[1] = nonspecific flux increase, KCNQ1-free cells – parental CHO cells, counter-screen for KCNQ1 potentiator project (AID 493006;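 active = duplicate-averaged activation above buffer control mean plus 5 SD of those controls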); details: parental CHO-K1 cells, FluxOR thallium flux, at 10 µM; hits give high values
In short: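 Assay system: Untransfected host CHO-K1 cells with FluxOR thallium dye | Probe or stimulus: Potassium/thallium depolarization pulse | Schedule: Overnight 37 °C plating, 90 min RT dye, 20 min compound | Detection: Kinetic thallium-flux fluorescence | Read-out: Max-minus-min fluorescence over baseline, percent of buffer-to-R-L3 span | Benchmarks: Low control buffer, high control R-L3 activator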

[2] = target: Potassium voltage-gated channel subfamily KQT member 1 (Homo sapiens) (UniProt P51787); assay: enhancement of KCNQ1 channel thallium flux – FluxOR thallium flux, CHO cells, duplicates, confirmation (AID 493007;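 active = potentiation averaged over duplicate wells exceeding buffer-only control mean by more than 3 SD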;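 for outcome: cells depolarized by a potassium plus thallium sulfate stimulus after compound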); details: KCNQ1 cell line, FluxOR thallium flux fluorescence, at 10 µM; hits give high values, % of reference activator effect, buffer zero
Chain of Potassium voltage-gated channel subfamily KQT member 1 (Homo sapiens) (P51787 whole entry, looked up): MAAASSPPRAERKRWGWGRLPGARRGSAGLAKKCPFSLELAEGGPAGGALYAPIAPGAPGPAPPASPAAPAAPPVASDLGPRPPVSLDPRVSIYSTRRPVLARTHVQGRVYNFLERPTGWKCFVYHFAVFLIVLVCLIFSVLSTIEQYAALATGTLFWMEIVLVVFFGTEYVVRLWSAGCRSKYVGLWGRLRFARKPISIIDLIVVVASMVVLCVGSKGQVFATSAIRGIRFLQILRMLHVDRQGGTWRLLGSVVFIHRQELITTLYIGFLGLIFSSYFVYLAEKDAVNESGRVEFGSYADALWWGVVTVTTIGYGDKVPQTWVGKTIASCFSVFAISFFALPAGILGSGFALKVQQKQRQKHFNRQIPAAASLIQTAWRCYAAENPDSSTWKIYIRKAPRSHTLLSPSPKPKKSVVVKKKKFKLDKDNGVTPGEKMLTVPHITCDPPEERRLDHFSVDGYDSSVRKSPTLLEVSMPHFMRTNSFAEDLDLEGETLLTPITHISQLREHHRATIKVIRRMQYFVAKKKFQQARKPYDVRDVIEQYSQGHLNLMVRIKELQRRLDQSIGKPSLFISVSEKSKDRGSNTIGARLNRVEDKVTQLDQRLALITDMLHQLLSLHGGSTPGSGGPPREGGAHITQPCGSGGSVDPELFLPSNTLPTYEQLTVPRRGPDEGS
In short: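 Material: KCNQ1-expressing CHO cell line; Incubation: FluxOR dye loading 90 min, compound exposure 20 min, room temperature; Detection: FluxOR Tl+ flux fluorescence, 10 s baseline plus 110 s recording; Read-out: percent activation between buffer and R-L3 responses; Control set: buffer-only wells as 0% and R-L3 activator as 100%; Replication: duplicate wells per compound.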

[3] = target: Potassium voltage-gated channel subfamily KQT member 2 (Rattus norvegicus) (UniProt O88943); assay: KCNQ2 thallium flux enhancement – KCNQ2-CHO-K1 cells, selectivity assay for KCNQ1 potentiator project (AID 493009;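 active = mean duplicate potentiation above the buffer control mean plus 5 SD of buffer wells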;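 note: assay conditions were tuned for KCNQ1 rather than KCNQ2 modulators; signal is max minus min fluorescence divided by baseline after thallium stimulus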); details: FluxOR thallium flux fluorescence, at 10 µM; hits give high values, scaled: buffer 0, activator control 100
Chain of Potassium voltage-gated channel subfamily KQT member 2 (Rattus norvegicus) (O88943 whole entry, looked up): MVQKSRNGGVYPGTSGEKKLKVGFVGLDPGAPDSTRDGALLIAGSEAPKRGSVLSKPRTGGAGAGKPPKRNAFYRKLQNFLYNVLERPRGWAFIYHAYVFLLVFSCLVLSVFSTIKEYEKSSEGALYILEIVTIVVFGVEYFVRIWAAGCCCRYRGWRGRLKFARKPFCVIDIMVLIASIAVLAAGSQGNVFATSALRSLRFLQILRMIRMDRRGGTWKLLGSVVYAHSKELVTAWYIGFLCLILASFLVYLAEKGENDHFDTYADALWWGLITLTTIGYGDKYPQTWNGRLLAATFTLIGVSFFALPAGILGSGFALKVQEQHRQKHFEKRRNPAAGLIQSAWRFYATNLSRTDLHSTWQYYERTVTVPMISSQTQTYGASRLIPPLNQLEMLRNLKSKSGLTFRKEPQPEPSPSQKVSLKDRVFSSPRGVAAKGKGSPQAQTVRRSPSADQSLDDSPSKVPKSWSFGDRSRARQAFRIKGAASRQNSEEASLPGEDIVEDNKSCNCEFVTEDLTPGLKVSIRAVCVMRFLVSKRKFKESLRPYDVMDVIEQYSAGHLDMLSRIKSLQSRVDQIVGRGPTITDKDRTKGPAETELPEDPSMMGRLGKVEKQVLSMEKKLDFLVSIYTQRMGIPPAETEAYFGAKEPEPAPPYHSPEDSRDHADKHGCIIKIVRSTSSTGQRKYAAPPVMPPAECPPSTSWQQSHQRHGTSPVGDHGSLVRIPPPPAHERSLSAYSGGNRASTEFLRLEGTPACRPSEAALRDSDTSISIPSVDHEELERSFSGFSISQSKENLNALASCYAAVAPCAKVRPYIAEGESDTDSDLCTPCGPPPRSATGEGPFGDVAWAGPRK

[4] = target: Potassium voltage-gated channel subfamily KQT member 1 (Homo sapiens) (UniProt P51787); assay: KCNQ1 activators by electrophysiology – IonWorks patch clamp, KCNQ1-CHO cells, orthogonal assay for KCNQ1 potentiator project, confirmation (AID 493184); details: automated patch clamp current, at 10 µM; hits give high values;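 for current potentiation: percent change of the same well's current before compound addition so 0% = no change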
In short: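 assay system = KCNQ1-expressing CHO cells | medium = external bath solution at pH 7.4 | probe or stimulus = 2,000 ms depolarization, -90 to +40 mV | compound dosing = 10 µM final, single point | measured by = automated voltage clamp, amphotericin B perforated patch | measure = percent current increase versus pre-compound level | replication = duplicates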

[5] = target: Potassium voltage-gated channel subfamily E member 1 (Homo sapiens) + Potassium voltage-gated channel subfamily KQT member 1 (Homo sapiens) (UniProt P15382+P51787); assay: KCNQ1-E1 channel activation – thallium flux, CHO-K1 KCNQ1/E1 cells, selectivity assay for KCNQ1 potentiator project, confirmation (AID 493186;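 active = mean duplicate activation above the buffer control mean plus 5 SD of those controls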); details: FluxOR thallium flux, at 10 µM; hits give high values
Chain of Potassium voltage-gated channel subfamily E member 1 (Homo sapiens) + Potassium voltage-gated channel subfamily KQT member 1 (Homo sapiens) (P51787 whole entry, looked up): as the sequence (P51787 whole entry, looked up) above
In short: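 Test system – CHO-K1 cells with KCNQ1/E1 · Measured by – FluxOR Tl+ flux fluorescence, kinetic read · Controls – buffer low control, R-L3 high control · Times – dye 90 min, compound 20 min, room temperature · Replication – duplicate wells per compound · Doses – one test concentration · Evaluation – fluorescence rise relative to baseline, as percent of R-L3 response above buffer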

COC(=O)c1ccccc1NC(=S)NC(=O)c1ccc(C)cc1
inactive: outcome [1] | outcome [2] | outcome [3] | outcome [4] | outcome [5]

Cc1ccc(-c2csc(NC(=O)Cc3ccc(F)cc3)n2)o1
inactive: outcome [1] | outcome [2] | outcome [3] | outcome [4] | outcome [5]

N/C(=N\OC(=O)c1cccc2ccccc12)c1ccc(Br)cc1
inactive: outcome [1] | outcome [2] | outcome [3] | outcome [4] | outcome [5]

COC(=O)C1=C(C)Nc2nc(-c3ccccc3)nn2C1c1ccc(C)o1 (stereo not given)
inactive: outcome [1] | outcome [3] | outcome [4] | outcome [5]
active: potentiation [2] 30%

COc1ccc(-n2ccnc(SCC(=O)NC3CCCC3)c2=O)cc1OC
inactive: outcome [1] | outcome [2] | outcome [3] | outcome [4] | outcome [5]

COc1cccc(C(=O)CC(=O)C(=O)Nc2ccc(C)cc2Cl)c1
inactive: outcome [1] | outcome [2] | outcome [3] | outcome [4] | outcome [5]

O=C(Nc1nc2c(Br)cc(Br)cc2c(=O)s1)c1ccco1
inactive: outcome [1] | outcome [2] | outcome [3] | outcome [4] | outcome [5]

CC1CCCCC1NC(=S)NC(=O)c1sc2ccccc2c1Cl (stereo not given)
active: potentiation [2] 54%
inactive: outcome [1] | outcome [3] | outcome [4] | outcome [5]

COc1cccc(C2C3=C(N=c4s/c(=C\c5ccc(OCC(=O)O)cc5)c(=O)n42)c2ccccc2CC3)c1 (stereo not given)
inactive: outcome [1] | outcome [3] | outcome [4] | outcome [5]
active: potentiation [2] 53%

COc1cc(O)c2c(=O)c(-c3ccc(O[C@@H]4O[C@H](CO)[C@@H](O)[C@H](O)[C@H]4O)cc3)coc2c1
inactive: outcome [1] | outcome [2] | outcome [3] | outcome [4] | outcome [5]

CCOC(=O)c1c(C)cccc1OCC(N)=O
inactive: outcome [1] | outcome [2] | outcome [3] | outcome [4] | outcome [5]

Cc1ccc(C)c(N/C(N)=N/c2nc(C)cc(C)n2)c1
inactive: outcome [1] | outcome [2] | outcome [3] | outcome [4] | outcome [5]

CC1CN(c2nc3ccccc3nc2C(C#N)C(=O)NCc2ccc3c(c2)OCO3)CC(C)O1 (stereo not given)
active: potentiation [2] 26%
inactive: outcome [1] | outcome [3] | outcome [4] | outcome [5]

O=C(O)c1ccc([N+](=O)[O-])c(CS(=O)(=O)c2ccccc2)c1
inactive: outcome [1] | outcome [2] | outcome [3] | outcome [4] | outcome [5]

COc1ccc(C(=O)N=C2CCC(C#N)=C3c4cc(OC)c(OC)cc4CCN23)cc1
inactive: outcome [1] | outcome [3] | outcome [4] | outcome [5]
active: potentiation [2] 34.5%

O=C(NCC(c1cccs1)N1CCOCC1)C1CCN(S(=O)(=O)c2cccc(C(F)(F)F)c2)CC1 (stereo not given)
inactive: outcome [1] | outcome [2] | outcome [3] | outcome [4] | outcome [5]

S=c1[nH]nc(-c2ccco2)n1/N=C/C(Cl)=C/c1ccccc1
inactive: outcome [1] | outcome [3] | outcome [4] | outcome [5]
active: potentiation [2] 26%

CC(NC(=O)c1ccccc1Cl)C1CC2CCC1C2 (stereo not given)
inactive: outcome [1] | outcome [2] | outcome [3] | outcome [4] | outcome [5]

CN1C(=O)c2ccc(NC(=O)c3c(F)c(F)c(F)c(F)c3F)cc2C1=O
active: potentiation [2] 25.5%
inactive: outcome [1] | outcome [3] | outcome [4] | outcome [5]

CCc1ccc(NC(=S)NC2CC3CCCC(C2)N3Cc2cccs2)cc1 (stereo not given)
inactive: outcome [1] | outcome [2] | outcome [3] | outcome [4] | outcome [5]

Cc1cc(/C=N/n2cnnc2)c(C)n1-c1ccc(Cl)cc1Cl
inactive: outcome [1] | outcome [2] | outcome [3] | outcome [5]
active: current potentiation [4] 28.9%

Cn1cc(C(=O)N/N=C/c2ccc([N+](=O)[O-])cc2)c2ccccc21
inactive: outcome [1] | outcome [2] | outcome [3] | outcome [4] | outcome [5]

CN(C)CCNc1ncnc2c1sc1nc(N3CCOCC3)c3c(c12)CC(C)(C)SC3
inactive: outcome [1] | outcome [2] | outcome [3] | outcome [4] | outcome [5]

CCOC(=O)C1CCN(S(=O)(=O)c2ccc3c4c2CC(=O)N4CC(C)S3)CC1 (stereo not given)
inactive: outcome [1] | outcome [2] | outcome [3] | outcome [4] | outcome [5]

Cc1ccccc1CS(=O)(=O)c1nnc([C@H](Cc2ccccc2)NC(=O)OC(C)(C)C)o1
inactive: outcome [1] | outcome [3] | outcome [4] | outcome [5]
active: potentiation [2] 22.5%

Cn1c(=O)c2c(ncn2CC(=O)N/N=C/C(Cl)=C/c2ccccc2)n(C)c1=O
inactive: outcome [1] | outcome [2] | outcome [3] | outcome [4] | outcome [5]

COc1ccc(-c2cc(-c3ccccc3)c(C#N)c(=S)[nH]2)cc1
inactive: outcome [1] | outcome [2] | outcome [3] | outcome [4] | outcome [5]

O=C(NNC(=O)c1cc(-c2ccccc2)nn1-c1ccccc1)c1ccccc1
inactive: outcome [1] | outcome [2] | outcome [3] | outcome [4] | outcome [5]

CSc1nc(SCC(=O)O)c2sc3nc(-c4ccccc4)c4c(c3c2n1)CCC4
active: potentiation [2] 30%
inactive: outcome [1] | outcome [3] | outcome [4] | outcome [5]

CC(=O)C[C@H]1c2cc(C(F)(F)F)ccc2S(=O)(=O)N1C1CCCCC1
active: potentiation [2] 74%
inactive: outcome [1] | outcome [3] | outcome [4] | outcome [5]
